The source made the active and inactive calls. No cut-off for these calls is given here.
Experiments:
SH-SY5Y = assay: Cytotoxicity against human SH-SY5Y cells assessed as reduction in cell viability after 56 hrs by MTT assay; format: functional, cell-based; conditions: Homo sapiens, SH-SY5Y, 56 h; read-out: EC50
[1] = target: Nicotinamide phosphoribosyltransferase (Mus musculus, UniProt Q99KQ4); assay: Inhibition of recombinant mouse NAMPT expressed in bacterial expression system using nicotinamide as substrate after 1 hr by fluorescence based NMNAT-3 enzyme coupled assay; conditions: read-out: IC50
[2] = target: Nicotinamide phosphoribosyltransferase (Homo sapiens, UniProt P43490); assay: Inhibition of NAMPT in human Jurkat T cells assessed as reduction in NAD levels; format: cell-based
Liver [3] = assay: Stability in human liver microsomes after 60 mins by LC-ESI-MS analysis; format: ADME, microsome; conditions: 1 h
Liver [4] = assay: Stability in Wistar Han rat liver microsomes after 60 mins by LC-ESI-MS analysis; format: ADME, microsome; conditions: 1 h
[5] = Drug metabolism in Wistar Han rat liver microsomes assessed as mixed function oxidase mediated compound cleavage by measuring compound remaining after 60 mins in presence of NADPH-regenerating system by LC-UV analysis; format: ADME; conditions: read-out: Stability
Procedure, shortened: (§1)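 Substrate at 50 μM final, with rat or human liver microsomes at 1.0 mg/ml protein, in 50 mM Tris-HCl pH 7.4. Mix held 3.3 mM MgCl2, 1% acetonitrile and an NADPH-regenerating system (1.3 mM β-NADP, 3.3 mM glucose 6-phosphate, 0.4 U/ml G6PDH). Shaken 60 min at 37 °C, stopped with ice-cold acetonitrile. LC-UV gave % residual substrate versus a no-microsome control, mean of two replicates.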

[6] = Drug metabolism in human liver microsomes assessed as mixed function oxidase mediated compound cleavage by measuring compound remaining after 60 mins in presence of NADPH-regenerating system by LC-UV analysis; format: ADME; conditions: read-out: Stability; procedure, shortened: as §1
[7] = Stability in Wistar Han rat liver microsomes assessed as mixed function oxidase mediated compound cleavage after 60 mins in presence of NADPH-regenerating system by LC-UV analysis; format: ADME; conditions: 1 h; procedure, shortened: as §1
Liver [8] = assay: Stability in human liver microsomes assessed as mixed function oxidase mediated compound cleavage after 60 mins in presence of NADPH-regenerating system by LC-UV analysis; format: ADME, microsome; conditions: 1 h; procedure, shortened: as §1
Liver [9] = assay: Drug metabolism in Wistar Han rat liver microsomes assessed as pyridine N-oxidation after 60 mins in presence of NADPH-regenerating system by LC-UV analysis; format: ADME, microsome; conditions: 1 h
Procedure, shortened: (§2)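 Metabolites were characterized by LC-ESI-MSn on supernatants of 60 min, 37 °C incubations. Each used 50 μM substrate with rat or human liver microsomes (1.0 mg/ml protein) in 50 mM Tris-HCl pH 7.4 with 3.3 mM MgCl2, 1% acetonitrile and an NADPH-regenerating system. Reactions were quenched with cold acetonitrile and centrifuged.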

Liver [10] = assay: Drug metabolism in human liver microsomes assessed as pyridine N-oxidation after 60 mins in presence of NADPH-regenerating system by LC-UV analysis; format: ADME, microsome; conditions: 1 h; procedure, shortened: as §2
[11] = Half life in athymic Nu/Nu Harlan mouse at 10 mg/kg, iv administered as single dose up to 24 hrs by LC-ESI-MS analysis; format: ADME, organism-based; conditions: in vivo
[12] = AUC in athymic Nu/Nu Harlan mouse at 10 mg/kg, iv administered as single dose up to 24 hrs by LC-ESI-MS analysis; format: ADME, organism-based; parameters: time < 24 hr, dose 10 mg/kg, route intravenous; conditions: in vivo
[13] = Clearance in athymic Nu/Nu Harlan mouse at 10 mg/kg, iv administered as single dose up to 24 hrs by LC-ESI-MS analysis; format: ADME, organism-based; conditions: in vivo
[14] = Volume of distribution in athymic Nu/Nu Harlan mouse at 10 mg/kg, iv administered as single dose up to 24 hrs by LC-ESI-MS analysis; format: ADME, organism-based; conditions: in vivo
A2780 [15] = assay: Cytotoxicity against human A2780 cells assessed as reduction in cell viability; format: functional, cell-based
A2780 [16] = assay: Antitumor activity against human A2780 cells xenografted in athymic nu/nu Harlan mouse assessed as reduction in tumor growth at 10 mg/kg, ip bid administered for 8 consecutive days; format: functional, organism-based
Mus musculus [17] = assay: In vivo inhibition of NAMPT in DNBS-induced BALB/c mouse colitis model assessed as reduction in loss of body weight at 20 mg/kg, ip bid administered for 3 days post DNBS challenge; format: functional, organism-based
Mus musculus [18] = assay: In vivo inhibition of NAMPT in DNBS-induced BALB/c mouse colitis model assessed as reduction in mucosal congestion at 20 mg/kg, ip bid administered for 3 days post DNBS challenge; format: functional, organism-based
Mus musculus [19] = assay: In vivo inhibition of NAMPT in DNBS-induced BALB/c mouse colitis model assessed as reduction in erosion at 20 mg/kg, ip bid administered for 3 days post DNBS challenge; format: functional, organism-based
Mus musculus [20] = assay: In vivo inhibition of NAMPT in DNBS-induced BALB/c mouse colitis model assessed as reduction in hemorrhagic ulcerations at 20 mg/kg, ip bid administered for 3 days post DNBS challenge; format: functional, organism-based
Mus musculus [21] = assay: In vivo inhibition of NAMPT in DNBS-induced BALB/c mouse colitis model assessed as reduction in neutrophil infiltration by measuring myeloperoxidase levels at 20 mg/kg, ip bid administered for 3 days post DNBS challenge by ELISA; format: functional, organism-based
Liver [22] = assay: Drug level in human liver microsomes treated with N-(7-(4-(Pyridin-3-yl)-1H-1,2,3-triazol-1-yl)heptyl)-[1,1'-biphenyl]-2-carboxamide after 60 mins in presence of NADPH-regenerating system by LC-UV analysis; format: ADME, microsome; procedure, shortened: as §1
Liver [23] = assay: Drug level in Wistar Han rat liver microsomes treated with N-(7-(4-(Pyridin-3-yl)-1H-1,2,3-triazol-1-yl)heptyl)-[1,1'-biphenyl]-2-carboxamide after 60 mins in presence of NADPH-regenerating system by LC-UV analysis; format: ADME, microsome; procedure, shortened: as §1

Nicotinamide phosphoribosyltransferase (Mus musculus, UniProt Q99KQ4), sequence (Q99KQ4 whole entry): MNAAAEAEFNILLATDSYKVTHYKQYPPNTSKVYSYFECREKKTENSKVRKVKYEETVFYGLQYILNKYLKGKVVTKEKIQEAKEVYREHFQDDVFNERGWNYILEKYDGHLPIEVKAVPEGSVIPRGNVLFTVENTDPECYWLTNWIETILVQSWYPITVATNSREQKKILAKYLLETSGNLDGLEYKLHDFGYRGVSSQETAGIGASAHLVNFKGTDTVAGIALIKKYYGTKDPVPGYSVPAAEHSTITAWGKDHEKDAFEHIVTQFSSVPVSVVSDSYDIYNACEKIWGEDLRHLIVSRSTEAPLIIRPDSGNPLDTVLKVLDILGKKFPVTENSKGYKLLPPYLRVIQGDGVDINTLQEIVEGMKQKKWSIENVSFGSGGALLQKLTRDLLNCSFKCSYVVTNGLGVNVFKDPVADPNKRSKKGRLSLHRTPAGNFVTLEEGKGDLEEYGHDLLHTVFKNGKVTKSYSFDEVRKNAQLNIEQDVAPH
Nicotinamide phosphoribosyltransferase (Homo sapiens, UniProt P43490), sequence (P43490 whole entry): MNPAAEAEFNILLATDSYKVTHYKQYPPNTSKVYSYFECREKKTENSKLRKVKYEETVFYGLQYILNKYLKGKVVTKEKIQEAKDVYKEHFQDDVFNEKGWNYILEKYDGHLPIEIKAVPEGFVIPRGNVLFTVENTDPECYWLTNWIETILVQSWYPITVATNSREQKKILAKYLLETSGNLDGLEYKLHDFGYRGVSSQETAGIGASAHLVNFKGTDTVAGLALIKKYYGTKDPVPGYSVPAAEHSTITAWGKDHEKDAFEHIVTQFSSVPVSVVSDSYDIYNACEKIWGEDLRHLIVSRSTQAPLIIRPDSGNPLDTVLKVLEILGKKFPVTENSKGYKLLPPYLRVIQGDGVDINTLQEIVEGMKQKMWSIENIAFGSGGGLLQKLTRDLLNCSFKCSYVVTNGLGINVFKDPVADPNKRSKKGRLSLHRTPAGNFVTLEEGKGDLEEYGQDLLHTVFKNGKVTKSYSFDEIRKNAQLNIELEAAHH

Work on `O=C(NCCCCCCn1cc(-c2cccnc2)nn1)c1ccccc1-c1ccccc1` yielded an EC50 (SH-SY5Y) of 22.2 nM.

Compound `c1ccc(-c2ccccc2-c2cn(CCCCCCCn3cc(-c4cccnc4)nn3)nn2)cc1` has an IC50 [1] of 8.1 nM, an EC50 (SH-SY5Y) of 9.1 nM and an IC50 [2] of 7.8 nM. The Stability (Liver [3]) was “Stable”, the Stability (Liver [4]) was “Stable” and the remaining at 1 h [5] was 47%. For the same compound, the remaining at 1 h [6] was 87%, the Stability [7] was “Stable” and the Stability (Liver [8]) was “Stable”. For the same compound, the Drug metabolism (Liver [9]) was “Metabolite_Detected”, the Drug metabolism (Liver [10]) was “Metabolite_Detected” and the half-life [11] was 1.48 h. It also gave an AUC at 24 h [12] of 2250 ng·h/mL, a clearance [13] of 74 mL/min/kg and a Vd [14] of 9.4 L/kg. The IC50 (A2780 [15]) was 5.8 nM and the inhibition (A2780 [16]) was “inactive”.

In the case of `C[C@@H]1C[C@H]2[C@@H]3CCC4=CC(=O)C=C[C@]4(C)[C@@]3(F)[C@@H](O)C[C@]2(C)[C@@]1(O)C(=O)CO`, the inhibition (Mus musculus [17]) is reported as “Active”, the inhibition (Mus musculus [18]) is reported as “Active” and the inhibition (Mus musculus [19]) is reported as “Active”. For the same compound, the inhibition (Mus musculus [20]) was “Active” and the inhibition (Mus musculus [21]) was “Active”.

`O=C(NCCCCCCCCn1cc(-c2cccnc2)nn1)Nc1ccccc1-c1ccccc1` showed an EC50 (SH-SY5Y) of 154 nM.

Compound `c1ccc(-c2ccccc2-c2cn(CCCCCCCc3cn(-c4cccnc4)nn3)nn2)cc1` has an EC50 (SH-SY5Y) of 84.2 nM.

With `c1ccc(-c2ccccc2-c2cn(CCCCCCn3cc(-c4cccnc4)nn3)nn2)cc1` the EC50 (SH-SY5Y) was 36.6 nM.

Compound `c1ccc(-c2ccccc2CNCCCCCCCCn2cc(-c3cccnc3)nn2)cc1` has an EC50 (SH-SY5Y) of 205 nM.

Compound `c1ccc(-c2ccccc2OCCCc2ccc(-n3cc(-c4cccnc4)nn3)cc2)cc1` has an EC50 (SH-SY5Y) of 71 nM.

Work on `O=C(NCCCCCCCn1cc(-c2cccnc2)nn1)Nc1ccccc1-c1ccccc1` yielded an IC50 [1] of 32.4 nM and an EC50 (SH-SY5Y) of 7 nM.

`c1ccc(-c2ccccc2-c2cn(CCCCCCCCn3cc(-c4cccnc4)nn3)nn2)cc1` gave an EC50 (SH-SY5Y) of 74.5 nM.

`O=S(=O)(NCCCCCCn1cc(-c2cccnc2)nn1)c1ccccc1-c1ccccc1` showed an EC50 (SH-SY5Y) of 100 nM.

Compound `c1ccc(-c2ccccc2-n2cc(CCCCCCCn3cc(-c4cccnc4)nn3)nn2)cc1` has an EC50 (SH-SY5Y) of 55.1 nM.

Compound `O=C(CCCCCCCc1cc(-c2cccnc2)on1)Nc1ccccc1-c1ccccc1` has an IC50 [1] of 49.9 nM and an EC50 (SH-SY5Y) of 59.8 nM.

With `O=C(NCCCCCCn1cc(-c2cccnc2)nn1)Nc1ccccc1-c1ccccc1` the EC50 (SH-SY5Y) was 43 nM.

Work on `O=C(CCCCCCCc1cnc(-c2cccnc2)s1)Nc1ccccc1-c1ccccc1` yielded an EC50 (SH-SY5Y) of 5250 nM.

With `c1ccc(-c2ccccc2OCCc2ccc(Cn3cc(-c4cccnc4)nn3)cc2)cc1` the IC50 [1] was 15.6 nM and the EC50 (SH-SY5Y) was 2.4 nM.

For `O=S(=O)(NCCCCCCCn1cc(-c2cccnc2)nn1)c1ccccc1-c1ccccc1`, the EC50 (SH-SY5Y) was 99.2 nM.

`O=S(=O)(NCCCCCCCCn1cc(-c2cccnc2)nn1)c1ccccc1Br` showed an EC50 (SH-SY5Y) of 171 nM.

`O=C(CCCCCCCc1nnc(-c2cccnc2)o1)Nc1ccccc1-c1ccccc1` showed an EC50 (SH-SY5Y) of 370 nM.

For `NC(=O)c1ccccc1-c1ccccc1`, the Drug metabolism (Liver [22]) was “Metabolite_Detected” and the Drug metabolism (Liver [23]) was “Metabolite_Detected”.

In the case of `O=C(Nc1ccccc1-c1ccccc1)OCCCCCCn1cc(-c2cccnc2)nn1`, the EC50 (SH-SY5Y) is reported as 34 nM.

Reference: ChEMBL document CHEMBL4007408, “Identification of Novel Triazole-Based Nicotinamide Phosphoribosyltransferase (NAMPT) Inhibitors Endowed with Antiproliferative and Antiinflammatory Activity” (J Med Chem, 2017)
